Laboratory results published in ChEMBL document CHEMBL1275590, “Novel arylimidamides for treatment of visceral leishmaniasis” (Antimicrob Agents Chemother, 2010).

What was measured:
[1] = AUC (0 to infinity) in Swiss Webster mouse at 4.9 mg/kg, iv by HPLC-MS/MS analysis; assay type: ADME, organism-based; design: time infinity, dose 4.9 mg/kg, route intravenous; conditions: plasma
In short: (§1)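 Male Swiss Webster mice, n = 3 per time point. For i.v., the compound was dissolved in sterile water, diluted 1:1 with 2× saline, and given as a tail-vein bolus over ~10–20 s. For p.o., it was given by gavage in sterile water. Dose volume was 5 ml/kg. Terminal plasma was taken from 5 min to 72 h and measured by HPLC-MS/MS (calibration 2.5–10,000 nM). Parameters came from noncompartmental analysis.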

[2] = Oral bioavailability in Swiss Webster mouse at 66 mg/kg by HPLC-MS/MS analysis; assay type: ADME, organism-based; conditions: in vivo
In short: (§2)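 Male Swiss Webster mice (n = 3 per time point), single dose by oral gavage (sterile water solution) or tail-vein bolus i.v. (water diluted 1:1 with 2× saline, over ~10–20 s); dose volume 5 ml/kg. Terminal blood sampled from 5 min to 72 h postdose; plasma quantified by HPLC-MS/MS (positive-ion SRM). Noncompartmental analysis gave Cmax, Tmax, AUC0-∞, CL, Vss; bioavailability from p.o. versus i.v. exposure.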

Mus musculus [3] = experiment: AUC (0 to infinity) in Swiss Webster mouse at 131 mg/kg, po by HPLC-MS/MS analysis; assay type: ADME, organism-based, Plasma; design: dose 131 mg/kg, route oral, time infinity; conditions: in vivo; in short: as §1
Mus musculus [4] = experiment: Toxicity in BALB/c mouse assessed as tendency to startle at 50 mg/kg/day, ip administered for five days; assay type: organism-based; design: route intraperitoneal; conditions: in vivo
In short: (§3)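 Acute overt toxicity was checked in uninfected female BALB/c mice before the efficacy work. Compounds were given intraperitoneally once daily for 5 days, and mice were watched for clinical signs such as ruffled fur, hypoactivity, tremors, ataxia and startle, and for survival.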

Mus musculus [5] = experiment: Toxicity in BALB/c mouse assessed as tremor at 50 mg/kg/day, ip administered for five days; assay type: organism-based; design: route intraperitoneal; conditions: in vivo; in short: as §3
[6] = Cmax in Swiss Webster mouse at 66 mg/kg, po by HPLC-MS/MS analysis; assay type: ADME, organism-based; design: dose 66 mg/kg, route oral; conditions: in vivo; in short: as §1
Mus musculus [7] = experiment: (§4) Volume of distribution in Swiss Webster mouse at 66 mg/kg, po by HPLC-MS/MS analysis; assay type: ADME, organism-based; design: dose 66 mg/kg, route oral; conditions: in vivo; in short: as §2
Mus musculus [8] = experiment: Toxicity in BALB/c mouse at 25 mg/kg/day, po administered for five days; assay type: organism-based; design: route oral; conditions: in vivo
Mus musculus [9] = experiment: Toxicity in BALB/c mouse assessed as occurrence of tremor at 150 mg/kg/day, po administered for five days measured on day 4; assay type: organism-based; design: route oral; conditions: in vivo
In short: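 Female BALB/c mice (n = 5 per dose), dosed once daily for 5 consecutive days p.o. (20 ml/kg) or i.v. (10 ml/kg) with compound in sterile water, prepared fresh daily under yellow light. Vehicle controls n = 5 per route. Clinical observations, body weights, serum chemistry and hematology on day 6 before necropsy; histopathology of formalin-fixed tissues. Chemistry analysed by one-way ANOVA with Dunnett's posttest.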

Mus musculus [10] = experiment: Volume of distribution in Swiss Webster mouse at 131 mg/kg, po by HPLC-MS/MS analysis; assay type: ADME, organism-based; design: dose 131 mg/kg, route oral; conditions: in vivo
In short: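 Male Swiss Webster mice (n = 3 per time point) got a single oral gavage dose in sterile water, 5 ml/kg. The 5 mM formulation was a clear solution; the 20 and 40 mM formulations were gelatinous. Terminal blood was collected from 5 min to 72 h postdose, and plasma was analysed by HPLC-MS/MS. Volume of distribution came from noncompartmental analysis.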

[11] = Half life in Swiss Webster mouse at 131 mg/kg, po by HPLC-MS/MS analysis; assay type: ADME, organism-based; design: dose 131 mg/kg, route oral; conditions: in vivo; in short: as §1
Mus musculus [12] = experiment: Hepatotoxicity in BALB/c mouse assessed as AST level in serum at 150 mg/kg/day, po administered for five days (Rvb= 70 U/L); assay type: toxicity, organism-based; design: route oral; conditions: in vivo
[13] = Tmax in Swiss Webster mouse at 66 mg/kg, po by HPLC-MS/MS analysis; assay type: ADME, organism-based; design: dose 66 mg/kg, route oral; conditions: in vivo; in short: as §2
Leishmania donovani [14] = experiment: Antileishmanial activity against Leishmania donovani WR378 infected in golden Syrian hamster assessed as reduction in liver parasitemia at 30 mg/kg/day, po administered for five days; assay type: functional; conditions: 120 h
In short: (§5)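 11-day golden hamster VL model adapted from an 8-day method, using L. donovani WR378 metacyclic promastigotes. Dosing was oral, once daily for 5 days. Animals were euthanized on day 11 post-infection. Liver, spleen and femoral bone marrow (flushed with Schneider's medium) were harvested.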

[15] = Induction of mutagenicity in Salmonella serovar Typhimurium TA 100 assessed as number of revertant colonies at 10 ug by Ames assay; assay type: toxicity, Salmonella enterica subsp. enterica serovar Typhimurium; conditions: in vivo
In short: (§6)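 Ames plate incorporation with S. Typhimurium TA98 and TA100, with or without Aroclor 1254-induced rat liver S9 (10% vol/vol). Compound was dissolved in sterile water and serially diluted to 1–500 μg/plate. Positive controls were 2-nitrofluorene and sodium azide without S9, and 2-aminoanthracene with S9; sterile water and DMSO served as vehicles. Revertant colonies and background lawn were scored. A mutagen was defined as a mean revertant count at least 2-fold over solvent control. Single experiment.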

Leishmania donovani [16] = experiment: Antileishmanial activity against Leishmania donovani WR378 infected in golden Syrian hamster assessed as reduction in liver parasitemia at 100 mg/kg/day, po administered for five days; assay type: functional; conditions: 120 h; in short: as §5
[17] = Drug level in Swiss Webster mouse spleen at 5 mg/kg, iv after 2 hrs by HPLC/UV analysis; conditions: read-out: Drug uptake
Mus musculus [18] = experiment: Hepatotoxicity in BALB/c mouse assessed as ALT level in serum at 100 mg/kg/day, po administered for five days (Rvb= 36 U/L); assay type: toxicity, organism-based; design: route oral; conditions: in vivo
[19] = Induction of mutagenicity in Salmonella serovar Typhimurium TA 100 assessed as number of revertant colonies at 5 ug by Ames assay in presence of Aroclor 1254-induced rat liver S9 metabolic activation system; assay type: toxicity, subcellular, Salmonella enterica subsp. enterica serovar Typhimurium; in short: as §6
Leishmania donovani [20] = experiment: Antileishmanial activity against Leishmania donovani WR378 infected in golden Syrian hamster assessed as reduction in bone marrow parasitemia at 30 mg/kg/day, po administered for five days; assay type: functional; conditions: 120 h; in short: as §5
[21] = as §4; assay type: ADME, organism-based; design: dose 66 mg/kg, route oral; conditions: Swiss Webster, in vivo; in short: as §2
[22] = Induction of mutagenicity in Salmonella serovar Typhimurium TA 98 assessed as number of revertant colonies at 5 ug by Ames assay; assay type: toxicity, Salmonella enterica subsp. enterica serovar Typhimurium; conditions: in vivo; in short: as §6
[23] = Tmax in Swiss Webster mouse at 5 mg/kg, iv by HPLC-MS/MS analysis; assay type: ADME, organism-based; design: dose 5 mg/kg, route intravenous; conditions: in vivo; in short: as §2
Mus musculus [24] = experiment: Hepatotoxicity in BALB/c mouse assessed as alkaline phosphatase in serum at 150 mg/kg/day, po administered for five days (Rvb= 129 U/L); assay type: toxicity, organism-based; design: route oral; conditions: in vivo
Mus musculus [25] = experiment: Hepatotoxicity in BALB/c mouse assessed as alkaline phosphatase level in serum at 30 mg/kg/day, iv administered for five days (Rvb= 134 U/L); assay type: toxicity, organism-based; design: route intravenous; conditions: in vivo
[26] = Induction of mutagenicity in Salmonella serovar Typhimurium TA 98 assessed as number of revertant colonies at 500 ug by Ames assay in presence of Aroclor 1254-induced rat liver S9 metabolic activation system; assay type: toxicity, subcellular, Salmonella enterica subsp. enterica serovar Typhimurium
In short: (§7)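 Plate incorporation test, S. Typhimurium TA98 (and TA100), with or without Aroclor 1254-induced rat liver S9 (10% vol/vol). Compound dissolved in sterile water, serially diluted to 1–1,000 or 1–500 μg/plate. Positive controls: 2-nitrofluorene and sodium azide without S9, 2-aminoanthracene with S9; water and DMSO vehicle controls. Revertant colonies and background lawn scored; mutagen if mean revertants ≥2-fold solvent control. Single experiment.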

[27] = Induction of mutagenicity in Salmonella serovar Typhimurium TA 98 assessed as number of revertant colonies at 500 ug by Ames assay; assay type: toxicity, Salmonella enterica subsp. enterica serovar Typhimurium; in short: as §7

Question: Which AUC(0-inf) [1] does the source give for `CCOc1cc(NC(=N)c2ccccn2)ccc1-c1ccc(-c2ccc(NC(=N)c3ccccn3)cc2OCC)o1` here?
Answer: 4.5 µM·h

Question: What about the bioavailability [2] of the same compound?
Answer: 9.3%

Question: What about the AUC (Mus musculus [3]) of the same compound?
Answer: 30 µM·h

Question: And the Activity (Mus musculus [4])?
Answer: Toxic

Question: And the Activity (Mus musculus [5])?
Answer: Toxic

Question: What about the Cmax [6] of the same compound?
Answer: 0.4 µM

Question: And the Vd (Mus musculus [7])?
Answer: 71 L/kg

Question: What about the Activity (Mus musculus [8]) of the same compound?
Answer: Non-toxic

Question: And the Activity (Mus musculus [9])?
Answer: Toxic

Question: What about the Vd (Mus musculus [10]) of the same compound?
Answer: 76 L/kg

Question: What about the half-life [11] of the same compound?
Answer: 32 h

Question: And the Activity (Mus musculus [12])?
Answer: 770 U/L

Question: And the Tmax [13]?
Answer: 2 h

Question: What does the source list for `CC(C)Oc1cc(NC(=N)c2ccccn2)ccc1-c1ccc(-c2ccc(NC(=N)c3ccccn3)cc2OC(C)C)o1`?
Answer: inhibition in vivo at 30 mg/kg/day (Leishmania donovani [14]): 75%; Activity [15]: 148; inhibition in vivo at 100 mg/kg/day (Leishmania donovani [16]): 89%; concentration at 2 h [17]: 13.5 µM; Activity (Mus musculus [18]): 34 U/L; Activity [19]: 154; inhibition in vivo at 30 mg/kg/day (Leishmania donovani [20]): 24%; Tmax [21]: 4.98 min; Activity [22]: 29; Tmax [23]: 5 min; Activity (Mus musculus [24]): 142 U/L; Activity (Mus musculus [25]): 118 U/L; Activity [26]: 47; Activity [27]: 28
